Compound activity deposited in PubChem BioAssay by The Scripps Research Institute Molecular Screening Center.
Hits are enriched below; roughly 2.7% of the tested compounds scored in any of these assays.
PAFAH2 FP inh: PAFAH2 (human) inhibition | recombinant PAFAH2, FP-rhodamine activity probe, fluorescence polarization | Q99487 | hit rate 0.99% among 340,000 | inhibition, % at 3.39 µM;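 active = inhibition above the mean over all tested compounds plus 3 SD, cut at about 30% in these data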;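 also: inhibitors block probe labeling of enzyme so polarization drops; 0% = enzyme with DMSO and 100% = wells lacking PAFAH2 protein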
pPAFAH inh: pPAFAH (human) enzyme inhibition. Q13093. recombinant pPAFAH, FP-rhodamine probe fluorescence polarization. inhibition, % at 3.39 µM. hit rate 1.5% among 330,000. AID 463082;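 active = inhibition above the mean inhibition across the screen plus 3 SD, cut at about 25% in these data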;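 also: inhibitors block binding of the rhodamine activity-based probe so polarization drops; 0% = enzyme with DMSO and 100% = wells lacking pPAFAH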
Target sequence (Q13093 whole entry, looked up): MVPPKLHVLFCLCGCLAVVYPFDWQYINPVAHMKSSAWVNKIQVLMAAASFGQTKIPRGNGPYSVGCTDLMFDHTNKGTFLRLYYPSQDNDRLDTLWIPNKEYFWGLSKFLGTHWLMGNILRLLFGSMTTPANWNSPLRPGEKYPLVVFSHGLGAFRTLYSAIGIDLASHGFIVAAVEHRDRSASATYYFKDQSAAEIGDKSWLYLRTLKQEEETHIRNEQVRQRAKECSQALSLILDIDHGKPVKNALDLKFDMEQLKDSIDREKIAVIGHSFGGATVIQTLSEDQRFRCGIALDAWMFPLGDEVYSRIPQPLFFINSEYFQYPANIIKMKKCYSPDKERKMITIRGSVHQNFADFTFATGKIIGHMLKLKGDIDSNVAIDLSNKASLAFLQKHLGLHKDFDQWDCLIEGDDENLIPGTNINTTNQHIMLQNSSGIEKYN
PAFAH1B3 FP inh: inhibitors of human PAFAH1B3. AID 492972. inhibition, % at 3.39 µM. recombinant PAFAH1B3, FP-rhodamine probe, fluorescence polarization. Q15102. hit rate 0.28% among 340,000;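 active = inhibition above the screen-wide average of all tested compounds plus 3 SD, cut at about 25% in these data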;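 also: 0% = enzyme with DMSO only and 100% = wells lacking PAFAH1B3 protein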
RBBP9 inhibitor: inhibitors of human serine hydrolase RBBP9. O75884. recombinant RBBP9, FP-Rh probe fluorescence polarization. inhibition, % at 7.94 µM. hit rate 0.2% among 220,000;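 active = inhibition above the campaign mean of all tested compounds plus 3 SD, cut at about 14% in these data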;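 also: plate controls were DMSO wells with RBBP9 for no effect and wells lacking RBBP9 protein for full effect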
Target sequence (O75884 whole entry, looked up): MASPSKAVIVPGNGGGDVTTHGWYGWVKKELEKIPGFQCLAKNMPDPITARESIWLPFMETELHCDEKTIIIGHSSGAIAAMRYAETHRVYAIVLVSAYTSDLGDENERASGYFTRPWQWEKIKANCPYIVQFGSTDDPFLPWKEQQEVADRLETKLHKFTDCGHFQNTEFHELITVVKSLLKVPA
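Controls: DMSO-treated enzyme wells and wells lacking RBBP9 | Material: RBBP9 protein | Technique: Fluorescence polarization | Replication: Single well per compound, no replicates | Buffer or medium: Tris-NaCl-Pluronic buffer, pH 8.0 | Timing: 30 min compound preincubation, 45 min probe labeling, 25 °C | Read-out basis: Percent inhibition from mP, scaled between DMSO and no-protein wells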
PAFAH1B2 FP inh: PAFAH1B2 (human) inhibition; recombinant PAFAH1B2, FP-rhodamine activity probe, fluorescence polarization; hit rate 1.2% among 340,000; P68402; inhibition, % at 3.39 µM;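 active = inhibition above the mean of all tested compounds plus 3 SD, cut at about 24% in these data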;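 also: 0% = enzyme with DMSO and 100% = wells lacking PAFAH1B2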
* marks the source's active call; other numbers are inactive results; / = no result shown.

SMILES | PAFAH2 FP inh | pPAFAH inh | PAFAH1B3 FP inh | RBBP9 inhibitor | PAFAH1B2 FP inh
O=C1c2ccccc2C(=O)C12OC2c1cccc2ccccc12 (stereo unspecified) | 18.6 | 4.7 | 64.9* | 3.4 | 15.8
O=C(O)c1ccc2[nH]c3c(c2c1)CCCC3 | -1.4 | / | 2.0 | / | 5.8
Cc1ccccc1Nc1cc2ccccc2c(=O)[nH]1 | 10.4 | 3.8 | 54.2* | 0.1 | 8.6
CC(C)CCC(CCNCc1ccccn1)c1ccc2c(c1)OCO2 (stereo unspecified) | -8.2 | 1.7 | 0.6 | / | 4.5
COc1ccc(-c2csc(Nc3ccc(S(=O)(=O)Nc4cc(C)on4)cc3)n2)cc1 | 17.7 | 26.9* | -1.7 | -8.8 | 4.9
CCOC(=O)N1CCN(CC(O)COc2cc(C)cc(C)c2)CC1 (stereo unspecified) | 1.4 | 0.4 | 4.8 | / | -0.5
CCCCc1ccc(C2C3=C(CC(C)(C)CC3=O)NC3=C2C(=O)c2ccccc23)cc1 (stereo unspecified) | -6.8 | 26.8* | 15.8 | -6.6 | -4.5
Cc1ccc(-c2ccc(/C=N/N3C(=O)C4C5C=CC(CC5)C4C3=O)o2)c([N+](=O)[O-])c1 (stereo unspecified) | 9.7 | 25.4* | -1.9 | -1.5 | 5.0
Cc1cc(S(=O)(=O)N2CCCOC2CNC(=O)C(=O)NCc2ccco2)ccc1F (stereo unspecified) | 7.5 | -2.4 | 6.6 | -6.1 | -1.0
O=C(OCc1ccc(Cl)c(Cl)c1)c1ccc[nH]1 | 46.6* | -1.6 | 4.3 | / | 5.5
N#Cc1cccc(NC(=O)CSc2ccc3c4c(cccc24)C(=O)c2ccccc2-3)c1 | 35.9* | 23.4 | 27.4* | 4.5 | 29.8*
Cc1ccc2nc(SCC(=O)N3CCN(c4ccccc4)CC3)[nH]c2c1 | 7.0 | 3.0 | 2.8 | -0.3 | 29.9*
COCCNC(=O)c1ccc(N2CC3CC(C2)c2cccc(=O)n2C3)c(NC(=O)c2ccc(Br)o2)c1 (stereo unspecified) | -0.4 | 5.6 | 4.5 | / | -2.5
Cc1ccc(SCC(=O)NNC(=O)c2cncc(Br)c2)cc1 | -3.8 | 1.7 | 10.0 | / | 28.9*
CC1CCCCC1NC(=O)c1cccc(S(=O)(=O)N2CCN(Cc3ccccc3)CC2)c1 (stereo unspecified) | -10.1 | 0.6 | -1.1 | / | 4.0
COc1cc2c(cc1OC)CN(CC(=O)Nc1ccc(F)cc1)C(C(=O)O)C2 (stereo unspecified) | 1.0 | -1.9 | 5.0 | / | 6.7
Cc1ccc(S(=O)(=O)N/N=C/c2cccn2-c2ccc(Cl)cc2)cc1 | 0.1 | 4.9 | 2.9 | -9.8 | 53.5*
Cc1ccc(CN2C(=O)CSC2c2ccc(F)cc2)cc1 (stereo unspecified) | 7.7 | 0.6 | 9.3 | / | 25.7*
CC1CC(C)CN(C(=O)CN2C(=O)NC(c3ccccc3)(c3ccccc3)C2=O)C1 (stereo unspecified) | -1.3 | 2.5 | 0.4 | / | 26.1*
COc1cc(/C=C(\CCC(=O)O)c2nc3ccccc3s2)ccc1OCC(=O)Nc1c(Cl)cccc1Cl | -0.1 | 5.5 | 5.9 | / | 66.9*
COc1cccc(CNC(=O)COC(=O)C23CC4CC(CC(Cl)(C4)C2)C3)c1 | -0.5 | 5.3 | -0.2 | / | 28.3*
C/C(=N/NC(=O)CN1CCN(S(=O)(=O)c2ccc(C)cc2)CC1)c1cccc(O)c1 | -5.2 | 4.0 | 6.3 | -0.8 | 25.2*
COc1ccc(/C=C2\SC(=S)N(CCCCCC(=O)Nc3cc(C)on3)C2=O)cc1OC | 0.0 | 1.2 | -6.5 | / | -4.0
NC(Cc1c[nH]c2ccc(OCc3ccccc3)cc12)C(=O)O (stereo unspecified) | -0.6 | 25.9* | 9.0 | / | 12.5
CC(=O)Nc1cc(Cl)c(N=Cc2ccc(O)cc2O)cc1Cl | -11.2 | 41.1* | 5.0 | 6.6 | 0.7
SMILES | PAFAH2 FP inh | pPAFAH inh | PAFAH1B3 FP inh | RBBP9 inhibitor | PAFAH1B2 FP inh
CCC(C)NS(=O)(=O)c1ccc(S(=O)(=O)N(CC(=O)Nc2ccccc2)CC2CCCO2)cc1 (stereo unspecified) | -2.1 | 31.1* | -5.2 | -6.2 | -3.1
Cc1ccc(SCC2(O)CCN(C(=O)c3ccc(Cl)cc3)CC2)cc1 | -1.9 | 28.4* | -1.8 | -8.5 | 5.8
O=C(COC(=O)c1ccc(O)cc1)Nc1ccc(S(=O)(=O)N2CCCC2)cc1 | -3.0 | -1.2 | 7.1 | / | -4.6
O=C(Nc1ccc2c(c1)OCO2)c1c[nH]c(=O)n(-c2ccc(F)cc2)c1=O | -3.6 | 8.0 | -0.9 | / | -0.9
CCNC(=O)NC(=O)C(C)Sc1ncc(C(F)(F)F)cc1Cl (stereo unspecified) | 2.1 | 15.1 | 3.0 | -7.6 | 0.1
COc1ccc(CNC(=O)CSc2nnc(C(F)(F)F)n2C)cc1 | 5.8 | 4.2 | 2.8 | -4.6 | -2.9
Nc1cc(S(=O)(=O)Nc2ccc(Cl)cc2)ccc1N1CCOCC1 | 4.5 | 25.0* | -2.7 | -1.5 | 0.9
O=C1C(=O)N(CNc2ccccn2)c2ccccc21 | 8.7 | 28.6* | 3.7 | -2.9 | 2.2
Cc1ccc(C)c(S(=O)(=O)Nc2cc(SCC(=O)O)c(O)c3ccccc23)c1 | 34.1* | 12.4 | 51.0* | -1.1 | 72.3*
O=S(=O)(Nc1ccc(Cl)cc1)c1ccc2c(c1)CCO2 | 0.2 | 31.6* | -5.1 | -12.2 | 19.7
Cc1cccc(NC(=S)NNC(=O)c2csc3c2CCC(C)C3)c1 (stereo unspecified) | 16.8 | 27.2* | 19.9 | 1.4 | 9.2
O=C(CCNS(=O)(=O)c1ccc(Br)cc1)NCc1cccs1 | 2.6 | 3.8 | 1.4 | -7.1 | 16.0
O=[N+]([O-])c1ccccc1/C=C/C=N/n1c(-c2ccc(Cl)cc2)n[nH]c1=S | 3.9 | 26.9* | 3.1 | 3.1 | -0.3
Cc1nc(Nc2ccc(C(=O)O)cc2)sc1-c1ccccc1 | 7.1 | 2.5 | 6.1 | 12.4 | 20.0
COc1cc(OC)c(N(C)S(=O)(=O)c2cccc(C(=O)Nc3nccs3)c2)cc1Cl | -7.8 | 1.0 | 5.0 | / | -4.1
O=C(Cc1ccc(F)cc1)c1ccc(O)cc1O | 6.1 | 6.0 | 1.7 | -5.9 | 24.5*
N#Cc1cc(N2CCCCC2)c([N+](=O)[O-])cc1C#N | -1.1 | 1.8 | -4.3 | -1.3 | 1.4
CCOc1ccccc1N1CC(O)=C(c2nc3ccccc3s2)C1=N | 14.2 | 33.1* | 0.1 | -2.6 | 1.2
Cn1c(=O)oc2cc(S(=O)(=O)NCCCN3CCCC3=O)ccc21 | 3.1 | 0.8 | -4.9 | -9.0 | 4.6
O=C1/C(=C\c2ccco2)SC(=S)N1c1ccccc1 | 13.4 | 28.7* | 2.9 | -4.4 | 0.8
COc1ccc(CC(=O)OCC(=O)Nc2ccc(Cl)cn2)cc1 | 2.5 | 16.5 | -6.6 | -0.2 | 4.6
O=C(NCCc1ccccc1)C1CCCN1C(=O)Nc1ccccc1 (stereo unspecified) | -7.9 | -2.4 | 5.9 | / | -3.2
COc1cccc(N2CCN(C(=O)c3oc4ccccc4c3NC(=O)Cc3ccc(OC)c(OC)c3)CC2)c1 | 4.8 | 4.1 | -6.3 | / | 1.8
O=C1CC(c2ccccc2)=NN1c1nc(-c2ccccc2)cs1 | 65.6* | 27.5* | 18.1 | -0.6 | 7.7
CC1(C(=O)NCc2ccc(F)cc2)Oc2ccccc2NC1=O (stereo unspecified) | -3.0 | 0.1 | 7.8 | -1.4 | 29.7*
CCn1c(O)c(/C=C/C=C/C=Nc2ccccc2)sc1=S | -5.3 | 17.6 | -7.3 | -3.5 | -8.5
CC(=O)NCCC(=O)Nc1cc(S(=O)(=O)N2CCOCC2)ccc1Oc1ccc(F)cc1 | 1.6 | 4.5 | 6.0 | / | 2.5
